A selection: hits, their analogues and other compounds. The true share with any hit is near 2.5%.
SENP8 block-1 – inhibitors of human SENP8 protease; 330,000 tested, 1.2% active; purified SENP8, Z-RLRGG-aminoluciferin cleavage, luminescence; inhibition, % at 10 µM; Q96LD8; AID 2540; in the data active = inhibition above about 50%
SENP1 inh – blocks the human SENP1 SUMO protease catalytic domain | Q9P0U3 | recombinant SENP1 catalytic domain, CyPet-SUMO1-YPet FRET cleavage | inhibition, % at 10 µM | 360,000 tested, 0.21% active;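 active = inhibition at least 30% at 10 µM, raw YFP signal under a set limit, fluorescence ratio 0.5 to 1.5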;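 note: 0% = enzyme with DMSO and 100% = no enzyme wells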
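System: Recombinant human SENP1 catalytic domain, His6-tagged | Incubation: Enzyme reaction for 50 min at room temperature, dark | Medium: Tris pH 8 with BME, BSA, NP40 and catalase | Also added: 25 nM SUMO1 FRET substrate | Compound: 10 µM single point, 0.5% DMSO | Measured by: FRET fluorescence in CFP and YFP emission channels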
SENP7 inh – blocks the human protease SENP7; Q9BQF6; recombinant SENP7, Z-RLRGG-aminoluciferin luminescence, 40 min; inhibition, % at 5 µM; 330,000 tested, 1.5% active; AID 434973;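 active = inhibition above about 50% at the single test dose, limit read from the data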;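 note: plate controls were DMSO with enzyme for no effect and no enzyme buffer wells for full effect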
SENP8 block-2 – SENP8 (human) protease inhibition | Q96LD8 | recombinant SENP8, Nedd8 substrate fluorescence | inhibition, % at 20 µM | 360,000 tested, 0.64% active | AID 602440; in the data active = inhibition mostly above about 40%, no sharp cut-off; inactive = mostly below about 27%
SENP6 inh – inhibitors of human SENP6 protease. Q9GZR1. Recombinant SENP6 catalytic domain, aminoluciferin luminescence. inhibition, % at 10 µM. 330,000 tested, 1.8% active. AID 2599;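 active = inhibition above about 50% at the single tested dose, limit read from the data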;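 note: plate controls were DMSO wells with enzyme for no effect and DMSO wells lacking enzyme for full effect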
Target sequence (Q9GZR1 628-1112 limits assumed): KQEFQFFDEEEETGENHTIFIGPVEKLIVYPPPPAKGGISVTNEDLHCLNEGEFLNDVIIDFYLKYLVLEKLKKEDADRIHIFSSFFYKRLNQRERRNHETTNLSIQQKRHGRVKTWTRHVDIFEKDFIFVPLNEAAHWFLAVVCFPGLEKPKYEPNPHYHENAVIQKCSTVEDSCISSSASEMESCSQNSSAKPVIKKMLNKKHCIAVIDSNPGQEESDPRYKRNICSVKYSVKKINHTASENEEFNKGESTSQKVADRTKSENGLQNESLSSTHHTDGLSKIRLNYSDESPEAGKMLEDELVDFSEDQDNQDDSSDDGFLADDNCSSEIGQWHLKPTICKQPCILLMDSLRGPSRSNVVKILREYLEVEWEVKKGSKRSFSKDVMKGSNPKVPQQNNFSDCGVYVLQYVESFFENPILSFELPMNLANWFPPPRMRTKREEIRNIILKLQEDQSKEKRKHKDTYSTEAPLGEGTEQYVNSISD
SENP8 confirm – confirmation of human SENP8 protease inhibitors | Recombinant SENP8, Z-RLRGG-aminoluciferin luminescence, 60 min | 6,200 tested, 40% active | inhibition, % at 12.5 µM | shares compounds with SENP7 inh;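 active = mean inhibition across replicates above about 50%, limit read from the data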
SENP6 conf – human SENP6 inhibition, confirmed. shares compounds with SENP7 inh. recombinant SENP6, Z-RLRGG-aminoluciferin luminescence. inhibition, % at 12.5 µM. 6,200 tested, 58% active
SENP7 conf – confirmation of human SENP7 protease inhibitors; shares compounds with SENP7 inh; recombinant SENP7, Z-RLRGG-aminoluciferin luminescence, 40 min; inhibition, % at 12.5 µM; 6,200 tested, 69% active; AID 488917
Casp3 select – selectivity test for SENP inhibitors: human caspase-3 inhibition; inhibition, % at 12.5 µM; 6,200 tested, 60% active; shares compounds with SENP7 inh; purified caspase-3, Z-DEVD-aminoluciferin luminescence, 60 min; AID 488918;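 active = mean inhibition above about 50%, limit read from the data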;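 note: plate controls were enzyme with DMSO for no effect and wells without caspase-3 for full effect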
SENP luc ctr – counter-screen for SENP inhibitors: luminescence interference; shares compounds with SENP7 inh; Pre-incubated SENP8/Z-RLRGG-aminoluciferin, luciferase luminescence interference; inhibition, % at 12.5 µM; 6,200 tested, 39% active; AID 488919;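 active = mean inhibition above about 50% when retested at one dose, limit read from the data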;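 note: plate controls were DMSO wells with completed reaction for no effect and substrate without enzyme for full effect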
* = called active by the depositor.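 Rule for the calls, unless noted: active = mean inhibition above about 50% in the one-dose retest (limit read from the data); inactive = the rest.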

What do the screens show for `Cc1ccc(-c2nc(N3CCN(C)CC3)c3ccccc3n2)cc1`?
SENP8 block-1: -5; SENP1 inh: -1; SENP7 inh: 4; SENP8 block-2: -3; SENP6 inh: -4

Results for COc1cc(Nc2ncnc(N)n2)cc(OC)c1OC ?
SENP8 block-1: 3; SENP1 inh: 1; SENP7 inh: 5; SENP8 block-2: 12; SENP6 inh: -21

What do the screens show for `c1ccc(-c2cc3ccccc3cn2)cc1`?
SENP8 block-1: 82*; SENP1 inh: -3; SENP7 inh: 91*; SENP8 block-2: -29; SENP6 inh: 84*; SENP8 confirm: 65*; SENP6 conf: 85*; SENP7 conf: 96*; Casp3 select: 77*; SENP luc ctr: 39

How did COc1cccc(NC(=O)Nc2cccc(C(=O)O)c2)c1 do in these assays?
SENP8 block-1: 90*; SENP1 inh: 3; SENP7 inh: 93*; SENP8 block-2: 0; SENP6 inh: 7; SENP8 confirm: 95*; SENP6 conf: 95*; SENP7 conf: 101*; Casp3 select: 90*; SENP luc ctr: 94*

How did O=C(/C=C/c1ccccc1)c1ccc2c(c1)OCCCCO2 do in these assays?
SENP8 block-1: 40; SENP1 inh: -2; SENP7 inh: 68*; SENP8 block-2: 23; SENP6 inh: 88*; SENP8 confirm: 72*; SENP6 conf: 59*; SENP7 conf: 23; Casp3 select: 15; SENP luc ctr: 76*

How did Cc1nn(Cc2ccccc2Cl)c(C)c1C(=O)NCc1ccco1 do in these assays?
SENP8 block-1: 0; SENP1 inh: -1; SENP7 inh: 2; SENP8 block-2: 8; SENP6 inh: -2

Results for CCCn1c(SCc2ccon2)nc2ccccc2c1=O ?
SENP8 block-1: -3; SENP1 inh: 1; SENP7 inh: 2; SENP8 block-2: 32; SENP6 inh: -16

How did Cc1cc(C)c2nc(NC(=O)c3ccco3)sc2c1 do in these assays?
SENP8 block-1: 80*; SENP1 inh: 1; SENP7 inh: 80*; SENP8 block-2: -214; SENP6 inh: 76*; SENP8 confirm: 11; SENP6 conf: 73*; SENP7 conf: 92*; Casp3 select: 61*; SENP luc ctr: 16

What do the screens show for `COc1cccc(-c2nnc(-c3ccccc3[N+](=O)[O-])o2)c1`?
SENP8 block-1: 25; SENP1 inh: 0; SENP7 inh: 50*; SENP8 block-2: 13; SENP6 inh: 31; SENP8 confirm: 19; SENP6 conf: 30; SENP7 conf: 67*; Casp3 select: 48; SENP luc ctr: 31

How did O=C(O/N=C1\CCCc2ccccc21)c1cccs1 do in these assays?
SENP8 block-1: 86*; SENP1 inh: 4; SENP7 inh: 91*; SENP8 block-2: 5; SENP6 inh: 88*; SENP8 confirm: -24; SENP6 conf: 94*; SENP7 conf: 101*; Casp3 select: 90*; SENP luc ctr: 33

How did CCCCC#Cc1ccc2c(c1)COc1c3ccccc3nn1-2 do in these assays?
SENP8 block-1: 79*; SENP1 inh: -3; SENP7 inh: 81*; SENP8 block-2: -2; SENP6 inh: 85*; SENP8 confirm: 22; SENP6 conf: 34; SENP7 conf: 33; Casp3 select: 67*; SENP luc ctr: 10

Results for O=C(CNC(=O)c1ccccc1)N/N=C/C=C/c1ccccc1 ?
SENP8 block-1: 8; SENP1 inh: 2; SENP7 inh: 1; SENP8 block-2: 4; SENP6 inh: 10

Results for COC(=O)c1ccccc1Nc1ccccc1 ?
SENP8 block-1: 0; SENP1 inh: 1; SENP7 inh: 2; SENP8 block-2: -31; SENP6 inh: -14

How did CC1=NN(c2ccccc2C(=O)O)C(=O)C1N=Nc1ccccc1 (centres undefined) do in these assays?
SENP8 block-1: -4; SENP1 inh: 5; SENP7 inh: -1; SENP8 block-2: 28; SENP6 inh: -1

Results for O=C(Nc1ccccc1C(=O)Nc1ccc(F)cc1)c1ccco1 ?
SENP8 block-1: -3; SENP1 inh: 2; SENP7 inh: 2; SENP8 block-2: 1; SENP6 inh: -8

How did Cc1ccc(S(=O)(=O)N[C@@H](C)C(=O)N2CCC(C(=O)N[C@@H](Cc3ccccc3)C(=O)O)CC2)cc1 do in these assays?
SENP8 block-1: -13; SENP1 inh: 0; SENP7 inh: -6; SENP8 block-2: 8; SENP6 inh: -2

Results for CC(=O)Nc1ccc(-c2csc(Nc3ccccn3)n2)cc1 ?
SENP8 block-1: 75*; SENP1 inh: 3; SENP7 inh: 73*; SENP8 block-2: -6; SENP6 inh: 87*; SENP8 confirm: 74*; SENP6 conf: 79*; SENP7 conf: 96*; Casp3 select: 60*; SENP luc ctr: 86*

Results for Cc1cc(C)c2c3c(c(-c4ccccc4)n2n1)c(=O)n(C)c(=O)n3C ?
SENP1 inh: 7; SENP8 block-2: 22

Results for Cc1ccc2cccc(N)c2n1 ?
SENP8 block-1: -2; SENP1 inh: 2; SENP7 inh: 55*; SENP8 block-2: -6; SENP6 inh: 52*; SENP8 confirm: -2; SENP6 conf: 5; SENP7 conf: 5; Casp3 select: 11; SENP luc ctr: 8

What do the screens show for `CC1(C)Cc2c(sc(NC(=O)c3ccccc3)c2C(=O)O)CO1`?
SENP8 block-1: 64*; SENP1 inh: -2; SENP7 inh: 44; SENP8 block-2: -49; SENP6 inh: -16; SENP8 confirm: 77*; SENP6 conf: 69*; SENP7 conf: 86*; Casp3 select: 82*; SENP luc ctr: 59*

What do the screens show for `CC(C)Cc1csc(NC(=O)c2ccccc2Cl)c1C(=O)O`?
SENP8 block-1: 9; SENP1 inh: -2; SENP7 inh: 5; SENP8 block-2: 11; SENP6 inh: 8

How did Cc1cccc2c(N=Nc3ccccc3)c(O)[nH]c12 do in these assays?
SENP8 block-1: -9; SENP1 inh: 10; SENP7 inh: 54*; SENP8 block-2: 19; SENP6 inh: -3; SENP8 confirm: 12; SENP6 conf: 13; SENP7 conf: 35; Casp3 select: 12; SENP luc ctr: 7
